# Source: PubChem (several laboratories)
# Rows were chosen to be rich in hits. Some 2.2% of all compounds tested hit in one or more screens of this group.
# CSN deneddyl inh – inhibitors of human CSN-mediated cullin deneddylation; Q92905; Purified CSN, SCF-Nedd8-OG deneddylation, fluorescence polarization; inhibition, % at 12.5 µM; 360,000 compounds, 0.38% hits; AID 651999;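 active = pattern-corrected inhibition above about 35%, with an unprinted fluorescence ratio check between 0.5 and 1.5, limit read from the data, passing the limit was not always enough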;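 note: 0% = enzyme with substrate and 100% = substrate without enzyme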
# Target sequence (Q92905 whole entry, looked up, one chain of several): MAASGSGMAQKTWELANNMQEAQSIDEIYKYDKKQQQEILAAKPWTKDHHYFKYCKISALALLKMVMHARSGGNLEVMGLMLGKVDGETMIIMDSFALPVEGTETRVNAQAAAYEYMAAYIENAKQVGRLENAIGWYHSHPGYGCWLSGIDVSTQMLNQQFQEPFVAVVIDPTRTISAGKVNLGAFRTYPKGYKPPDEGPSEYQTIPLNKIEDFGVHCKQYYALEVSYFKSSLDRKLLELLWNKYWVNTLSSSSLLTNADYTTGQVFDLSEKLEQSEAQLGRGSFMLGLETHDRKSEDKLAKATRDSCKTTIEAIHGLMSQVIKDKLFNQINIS
#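 Schedule: reaction 90 min, room temperature / Assay system: HEK293T-derived human Csn5 enzyme / Input: Csn5 at 0.24 nM final / Measure: inhibition of Csn5 cleavage, % / Control set: substrate-only high control, full reaction low control / Technique: fluorescence polarization of the substrate / Buffer or medium: Tris/NaCl/DTT buffer, pH 7.5 / Reagent: SCFSkp2-Nedd8OG substrate at 10 nM final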
# Myeloid diff MLP – promotes myeloid progenitor differentiation; ER-HoxA9 myeloid progenitors, lysozyme-GFP differentiation, flow cytometry; calls only at 10 µM; 360,000 compounds, 1% hits; AID 624256;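 active = normalized GFP-positive differentiation at or above the plate's own cutoff, the solvent-only control mean plus 3 SD; inconclusive = no clear call, values can overlap the other calls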;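 note: cells exposed to compound for four days before flow analysis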
# HNF4A DNA FP – change in binding of human HNF4 alpha to DNA; P41235; HNF4a-FITC DNA binding, fluorescence polarization, 1 h; activity change, % at 10 µM; 360,000 compounds, 0.3% hits; AID 1224865; in the data active = activity change above about 30%, passing the limit was not always enough
# Exocytosis inh – lytic granule exocytosis inhibition; TALL-104 LAMP-1 surface exposure, flow cytometry; cells stimulated with thapsigargin and PMA; inhibition, % at 10 µM; 360,000 compounds, 0.66% hits; AID 651702;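 active = inhibition above about 55%, limit read from the data; inconclusive = no clear call, values can overlap the other calls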
# Active calls of the source: *; i = inactive; u = inconclusive; x = not tested or not shown; + = active, no number; ! = not active in a repeat.
SMILES,CSN deneddyl inh,Myeloid diff MLP,HNF4A DNA FP,Exocytosis inh
O=C(Nc1ccc([N+](=O)[O-])cc1)c1cc(Cl)sc1Cl,1,+,-1,2
C#CCOCCOCCOCCNc1nc(N2CCN(C(=O)C(Cc3cc4ccccc4[nH]3)n3cc(C(N)C(C)CC)nn3)CC2)nc(N2CCN(C(=O)C(Cc3cc4ccccc4[nH]3)n3cc(C(N)C(C)CC)nn3)CC2)n1 (centres undefined),44*,i,1,-7
CCC(NC(=O)CCc1c(C)c2cc3c(C)c(C)oc3cc2oc1=O)C(=O)N[C@@H](Cc1ccccc1)C(=O)O (some centres undefined),2,i,0,-4
COc1cccc(NC(=O)CN(C)CC(=O)Nc2ccc(C)c([N+](=O)[O-])c2)c1,0,+,1,0
Cc1ccc(N=c2ssnc2Cl)cc1,2,i,0,95*
Nc1ncnc2c1ncn2[C@@H]1O[C@H](CNCC#Cc2ccccc2)[C@@H](O)[C@H]1O,1,+,1,-1
CCN1CCN(c2ccc(S(=O)(=O)N3CCCCC3)cc2NC(=O)Cc2ccc(Cl)c(Cl)c2)CC1,4,i,5,56*
O=C1CSC(c2cccc([N+](=O)[O-])c2)N1Cc1ccccc1 (centres undefined),1,i,0,7
CN1C(C(=O)Nc2ccc(OC(F)(F)F)cc2)=CC(c2cccs2)=NS1(=O)=O,0,i,-3,6
c1cncc(-c2noc(-c3cccc4ccccc34)n2)c1,-2,i,1,-1
COc1ccc([C@H]2C(C#N)=C([S-])N[C@](C)(O)[C@@H]2[n+]2ccccc2)cc1,7,+,6,1
Cc1cccc(Cc2c(C)nc3c(C(=O)NCc4ccco4)cnn3c2C)c1,4,+,-2,37
Oc1ccc(CCNc2ncnc3ccc(Cl)cc23)cc1,-1,i,4,2
CC(=O)C[C@H](O)CC(=O)[C@@H]1OC(=O)CCCCCCCCc2ccccc21,-2,i,0,1
Oc1sc(C=Nc2ccc(F)cc2)c2ccccc12,12,i,36*,-1
CC(C)CC(=O)Nc1cc2c3c(c1)CCN3C(=O)CC2,2,+,-2,0
CC(C)(c1ccccc1)c1ccc(OCC2CO2)cc1 (centres undefined),-3,i,-4,56*
Cc1ccc(C(=O)N/C(=C/c2ccc(-c3ccc([N+](=O)[O-])cc3)o2)C(=O)NCCCN(C)C)cc1,11,+,6,1
Cc1n[nH]c(C)c1N1C(=O)c2cccc3cc(Br)cc(c23)C1=O,0,i,3,-2
CN(CCc1ccccn1)Cc1ccc(Cl)cc1Cl,0,+,-3,2
O=C(NC(c1ccc(F)cc1)c1ccc2ccccc2n1)C1CCN(CCOc2ccc(F)cc2)CC1 (centres undefined),-1,+,0,23
CN1CCc2nc(SCC(=O)Nc3cccc(F)c3)c(C#N)c(-c3cccs3)c2C1,-3,i,-4,2
C[C@@H]1CN([C@H](C)CO)C(=O)Cc2cc(NC(=O)CCC(F)(F)F)ccc2O[C@@H]1CN(C)S(=O)(=O)c1ccccc1,4,i,1,32
CCN(C1CCS(=O)(=O)C1)S(=O)(=O)c1ccc(Cl)s1 (centres undefined),8,i,1,-1
N#Cc1c(N)n(CCNC(=O)c2cccs2)c2nc3ccccc3nc12,16,+,5,-7
SMILES,CSN deneddyl inh,Myeloid diff MLP,HNF4A DNA FP,Exocytosis inh
Cc1cccc(-n2c(C)cc(/C=C3/C(=N)N4C(c5ccccc5)=CSC4=NC3=O)c2C)c1,2,i,25,-11
CCN(CC)c1ccc2cc(-c3nnc(-c4ccncc4)o3)c(=O)oc2c1,-74,+,-84,1
CCn1cc([N+](=O)[O-])c(C(=O)N2CCCC2)n1,5,+,0,-2
CCN(CC)CCNC(=O)c1ccc(NC(C)=O)cc1,-1,+!,2,-1
Cc1ccc(NC(=O)CN(C)CC(=O)N(CC(C)C)c2c(N)n(CC(C)C)c(=O)[nH]c2=O)c(C)c1,4,i,1,-1
Cc1cc(C)c2c(c1)/C(=N\N=c1\sc3ccccc3n1C)C(=O)N2,18,+,17,21
NC(=O)c1ccc(NC(=O)C#Cc2ccccc2)cc1,4,i,0,26
N#Cc1c(-c2ccccc2)c(C#N)c2nc3ccccc3n2c1N,8,+,7,-1
Cn1c(=O)[nH]c(=O)c2c1nc(N1CCN(CCO)CC1)n2Cc1ccccc1,2,i,-4,-2
CCOc1ccc(C(=O)c2ccccc2C(=O)O)cc1OCC,57*,i,0,-3
COc1ccc(C(=O)Nc2cc(C(C)=O)c(/C=C/N(C)C)oc2=O)cc1,52*,i,117*,-4
COc1ccc(-c2sc3ccccc3c2-c2ccc(OCCN3CCCCC3)cc2)cc1,-4,i,2,34
Cc1ccc(-n2c(C)c([N+](=O)[O-])c3ccc(O)c(CN(C)C)c32)cc1,0,i,0,-1
COc1ccc(C(=O)c2c(N)sc3c2CCN(C(=O)OC(C)(C)C)C3)cc1,9,i,12,7
CCOC(=O)/C(C#N)=C/c1c(N2CCN(C)CC2)nc2c(C)cccn2c1=O,-1,i,0,-2
Fc1ccccc1-c1ccc(/C=N/Nc2nc3ccccc3[nH]2)o1,5,i,2,70*
Cc1cccc(C)c1NC(=O)Cn1cnc2c(=O)n(C)c(=O)n(C)c21,-4,i,1,0
COc1ccc(Cl)cc1CC=NNC(=O)c1cccc(C)c1O,-1,i,2,-7
COc1cc2oc(=O)cc(CN3CCOCC3)c2cc1Cl,118*,i,1,-4
CCOc1ccc(NC(=O)/C(C#N)=C\c2ccc(N3CCCC3)c(C)c2)cc1,47*,i,98,5
C/C(=N\Nc1ccccc1Cl)c1ccc(-n2ccnc2)cc1,13,+,-5,-2
O=C1/C(=C/c2ccccc2O)SC(=S)N1Cc1cccnc1,9,i,4,58*
CC1=CC(C)(C)n2c(O)c(N=NC(N)=S)c3c(C)c(C)cc1c32,0,i,-4,-3
CCOc1ccc2nc3cc(NCc4ccc(OC)cc4)ccc3c(N)c2c1,9,+,-65,34
Cc1ccc(CC(NC(=O)c2ccc(C)cc2)C(=O)O)cc1 (centres undefined),-1,i,-1,-1
Cc1ccc(NC(=O)CCC(=O)N2CCN(S(=O)(=O)c3ccc(C)cc3)CC2)cc1,-1,i,-3,15
CC1(C)CCc2cc(-c3ccnc(=S)[nH]3)ccc2O1,0,i,0,-4
